Experimental data from ChEMBL document CHEMBL1140782, “Nitrogen-appended N-alkylsulfonamides as inhibitors of gamma-secretase” (Bioorg Med Chem Lett, 2008).
pIC50: −log10 of the molar value.

The molecules below were run on Brain (assay: Drug level in Tg2576 beta-APP-Swedish transgenic mouse brain at 200 umol/kg, po). Conditions: in vivo, read-out: Drug uptake.
Assay type: ADME, organism-based
Outline: (§1)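 Tg2576 βAPP-Swedish transgenic mice received a single oral dose of 200 µmol/kg. At 3 h after dosing, brain Aβ was measured as percent reduction, and compound concentrations were measured in plasma and brain in nM, reported as mean ± deviation.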

| concentration | SMILES |
| --- | --- |
| 0.759 µM | C[C@H](CCCN(C)S(C)(=O)=O)N(c1cc(Cl)ccc1CO)S(=O)(=O)c1ccc(Cl)cc1 |
| 1.16 µM | C[C@H](CCCn1cnnn1)N(c1cc(Cl)ccc1CO)S(=O)(=O)c1ccc(Cl)cc1 |

What follows are molecules tested on Plasma (assay: Drug level in Tg2576 beta-APP-Swedish transgenic mouse plasma at 200 umol/kg, po). Conditions: in vivo.
Assay type: ADME, organism-based
Outline: as §1

| concentration | SMILES |
| --- | --- |
| 12.3 µM | C[C@H](CCCN(C)S(C)(=O)=O)N(c1cc(Cl)ccc1CO)S(=O)(=O)c1ccc(Cl)cc1 |
| 5.47 µM | C[C@H](CCCn1cnnn1)N(c1cc(Cl)ccc1CO)S(=O)(=O)c1ccc(Cl)cc1 |

Each molecule was assayed against Gamma-secretase (assay: Inhibition of human gamma secretase in H4 cells assessed as reduction of amyloid beta-40 levels). Conditions: not given.
Assay type: cell-based
Outline: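 Cells were plated in 96 wells and allowed to attach. Medium was then replaced with Ultraculture containing compound at a final 1% DMSO, and cells were incubated overnight. Aβ40 in the conditioned medium was measured by sandwich ELISA, using a C-terminal Aβ40-specific monoclonal capture antibody and an HRP-labelled N-terminal Aβ monoclonal antibody for detection.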

| SMILES | pIC50 |
| --- | --- |
| C=C(Cl)CN(c1cc(Cl)ccc1CO)S(=O)(=O)c1ccc(C)cc1 | 6.07 |
| C[C@H](CCCn1cccn1)N(c1cc(Cl)ccc1CO)S(=O)(=O)c1ccc(Cl)cc1 | 7.74 |
| C[C@H](CCCn1nccn1)N(c1cc(Cl)ccc1CO)S(=O)(=O)c1ccc(Cl)cc1 | 7.92 |
| CC(C)C(=O)NCCC[C@@H](C)N(c1cc(Cl)ccc1CO)S(=O)(=O)c1ccc(Cl)cc1 | 7.85 |
| C[C@H](CCCNC1CCCO1)N(c1cc(Cl)ccc1CO)S(=O)(=O)c1ccc(Cl)cc1 (stereo partly specified) | 7.54 |
| C[C@H](CCCN1CCCCC1)N(c1cc(Cl)ccc1CO)S(=O)(=O)c1ccc(Cl)cc1 | 7.30 |
| C[C@H](CCCNC(=O)Cc1ccccc1)N(c1cc(Cl)ccc1CO)S(=O)(=O)c1ccc(Cl)cc1 | 7.59 |
| C[C@H](CCCN1CCN(C)CC1)N(c1cc(Cl)ccc1CO)S(=O)(=O)c1ccc(Cl)cc1 | 7.54 |
| C[C@H](CCCNC(=O)CCc1ccccc1)N(c1cc(Cl)ccc1CO)S(=O)(=O)c1ccc(Cl)cc1 | 7.14 |
| C[C@H](CCCn1nnc(-c2ccccc2)n1)N(c1cc(Cl)ccc1CO)S(=O)(=O)c1ccc(Cl)cc1 | 7.21 |
| C[C@H](CCCNc1ccccc1)N(c1cc(Cl)ccc1CO)S(=O)(=O)c1ccc(Cl)cc1 | 7.44 |
| C[C@H](CCCN1CCc2ccccc2C1)N(c1cc(Cl)ccc1CO)S(=O)(=O)c1ccc(Cl)cc1 | 7.08 |
| C[C@H](CCCn1ccnc1)N(c1cc(Cl)ccc1CO)S(=O)(=O)c1ccc(Cl)cc1 | 7.96 |
| CCC(=O)NCCC[C@@H](C)N(c1cc(Cl)ccc1CO)S(=O)(=O)c1ccc(Cl)cc1 | 7.89 |
| C[C@H](CCCN)N(c1cc(Cl)ccc1CO)S(=O)(=O)c1ccc(Cl)cc1 | 6.54 |
| C[C@H](CCCn1nnnc1-c1ccccc1)N(c1cc(Cl)ccc1CO)S(=O)(=O)c1ccc(Cl)cc1 | 7.82 |
| CNCCC[C@@H](C)N(c1cc(Cl)ccc1CO)S(=O)(=O)c1ccc(Cl)cc1 | 6.58 |
| C[C@H](CCCNC(=O)c1ccccc1)N(c1cc(Cl)ccc1CO)S(=O)(=O)c1ccc(Cl)cc1 | 7.82 |

Stronger by pIC50, values ahead:

| pIC50 | SMILES |
| --- | --- |
| 8.30 | CCC[C@@H](C)N(c1cc(Cl)ccc1CO)S(=O)(=O)c1ccc(Cl)cc1 |
| 8.25 | C[C@H](CCCn1nnc(N(C)C)n1)N(c1cc(Cl)ccc1CO)S(=O)(=O)c1ccc(Cl)cc1 |
| 9.49 | C[C@H](CCCN(C)S(C)(=O)=O)N(c1cc(Cl)ccc1CO)S(=O)(=O)c1ccc(Cl)cc1 |
| 9.12 | Cc1nnnn1CCC[C@@H](C)N(c1cc(Cl)ccc1CO)S(=O)(=O)c1ccc(Cl)cc1 |
| 9.28 | C[C@H](CCCn1nnnc1N(C)C)N(c1cc(Cl)ccc1CO)S(=O)(=O)c1ccc(Cl)cc1 |
| 9.29 | C[C@H](CCCn1cnnn1)N(c1cc(Cl)ccc1CO)S(=O)(=O)c1ccc(Cl)cc1 |
| 8.14 | CC(=O)NCCC[C@@H](C)N(c1cc(Cl)ccc1CO)S(=O)(=O)c1ccc(Cl)cc1 |
| 8.09 | C[C@H](CCCNC(=O)CO)N(c1cc(Cl)ccc1CO)S(=O)(=O)c1ccc(Cl)cc1 |
| 8.16 | COCC(=O)NCCC[C@@H](C)N(c1cc(Cl)ccc1CO)S(=O)(=O)c1ccc(Cl)cc1 |
| 9.05 | C[C@H](CCCn1ccnn1)N(c1cc(Cl)ccc1CO)S(=O)(=O)c1ccc(Cl)cc1 |
| 8.51 | C[C@H](CCCN1CCOCC1)N(c1cc(Cl)ccc1CO)S(=O)(=O)c1ccc(Cl)cc1 |
| 8.80 | C[C@H](CCCNC(=O)[C@H](O)c1ccccc1)N(c1cc(Cl)ccc1CO)S(=O)(=O)c1ccc(Cl)cc1 |
| 8.54 | C[C@H](CCCNC(=O)[C@@H](O)c1ccccc1)N(c1cc(Cl)ccc1CO)S(=O)(=O)c1ccc(Cl)cc1 |
| 8.29 | C[C@H](CCCNC=O)N(c1cc(Cl)ccc1CO)S(=O)(=O)c1ccc(Cl)cc1 |
| 8.96 | C[C@H](CCCN1CCCS1(=O)=O)N(c1cc(Cl)ccc1CO)S(=O)(=O)c1ccc(Cl)cc1 |
| 8.13 | C[C@H](CCCNS(=O)(=O)c1ccccc1)N(c1cc(Cl)ccc1CO)S(=O)(=O)c1ccc(Cl)cc1 |
| 8.19 | C[C@H](CCCN(C)C)N(c1cc(Cl)ccc1CO)S(=O)(=O)c1ccc(Cl)cc1 |
| 8.21 | Cc1nnn(CCC[C@@H](C)N(c2cc(Cl)ccc2CO)S(=O)(=O)c2ccc(Cl)cc2)n1 |
| 8.92 | C[C@H](CCCn1ncnn1)N(c1cc(Cl)ccc1CO)S(=O)(=O)c1ccc(Cl)cc1 |
| 8.32 | C[C@H](CCCn1cncn1)N(c1cc(Cl)ccc1CO)S(=O)(=O)c1ccc(Cl)cc1 |
| 9.64 | C[C@H](CCCNS(C)(=O)=O)N(c1cc(Cl)ccc1CO)S(=O)(=O)c1ccc(Cl)cc1 |

What follows are molecules tested on Mus musculus (assay: Reduction of amyloid beta levels in Tg2576 beta-APP-Swedish transgenic mouse at 500 umol/kg, po after 3 hrs). Conditions: not given.
Assay type: functional
Set-up: scale not given: the % may be the effect or the level left

| SMILES | Activity |
| --- | --- |
| CCC[C@@H](C)N(c1cc(Cl)ccc1CO)S(=O)(=O)c1ccc(Cl)cc1 | 25% |

What follows are molecules tested on Mus musculus (assay: Reduction of amyloid beta levels in Tg2576 beta-APP-Swedish transgenic mouse at 200 umol/kg, po after 3 hrs). Conditions: not given.
Assay type: functional
Set-up: scale not given: the % may be the effect or the level left
Outline: as §1

| SMILES | Activity |
| --- | --- |
| C[C@H](CCCN(C)S(C)(=O)=O)N(c1cc(Cl)ccc1CO)S(=O)(=O)c1ccc(Cl)cc1 | 27% |
| C[C@H](CCCn1cnnn1)N(c1cc(Cl)ccc1CO)S(=O)(=O)c1ccc(Cl)cc1 | 41% |
